Screening results (PubChem)
PvdQ inh – P. aeruginosa PvdQ acylase inhibition; purified PvdQ acylase, fluorescence plate reader; inhibition, % at 10 µM; hit rate 0.063% among 340,000; AID 488965; in the data active = inhibition above about 30%, passing the limit was not always enough
Xi reactivation – X-chromosome reactivation activator; XiGFP mouse fibroblasts, % GFP-positive cells imaging, 3 d; cells co-treated with 5-aza-dC sensitizer; scaled so ellipticine positive control = 100%; activation, % at 7.58 µM; hit rate 0.055% among 360,000; AID 743238;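 active = mean normalized replicate activation at least 10% and every replicate at or above 10%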
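System: SV40-immortalized XiGFP fibroblast cells, line 68-5-11 / Incubation: 3-day compound exposure, then 15 min fixation at room temperature / Compound: single concentration per compound, delivered by pin transfer / Buffer or medium: DMEM plus 5-aza-dC sensitizer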
dFosB act-1 – activators of mouse delta FosB homodimer; AID 493131; purified delta FosB, TAMRA-CDK5 oligo fluorescence polarization; percent of positive-control signal above neutral wells; hit rate 0.99% among 340,000; activation, % at 25 µM; P13346;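 active = mean activation above about 17%, with every replicate also reaching it, limit read from the data, passing the limit was not always enough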
Target sequence (P13346 whole entry, looked up): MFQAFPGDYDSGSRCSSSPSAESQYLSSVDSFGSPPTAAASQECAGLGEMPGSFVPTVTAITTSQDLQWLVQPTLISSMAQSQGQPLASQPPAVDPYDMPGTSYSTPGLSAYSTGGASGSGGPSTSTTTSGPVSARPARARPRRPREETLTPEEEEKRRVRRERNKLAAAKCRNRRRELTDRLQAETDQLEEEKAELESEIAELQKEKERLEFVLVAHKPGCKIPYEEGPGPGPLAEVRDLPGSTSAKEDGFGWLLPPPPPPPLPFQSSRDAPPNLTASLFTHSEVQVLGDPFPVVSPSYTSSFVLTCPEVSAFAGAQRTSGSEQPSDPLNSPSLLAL
SR-BI HDL uptake – blocks mouse SR-BI lipid uptake from DiI-HDL; Q61009; ldlA[mSR-BI] CHO cells, DiI-HDL uptake fluorescence, 3 h; inhibition, % at 12.5 µM; hit rate 0.96% among 320,000; AID 488896;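 active = mean replicate inhibition of at least 70% and a set share of replicates each scoring 70 or more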
SR-BI DiI-HDL act – enhances SR-BI lipid uptake from DiI-HDL. CHO ldlA[mSR-BI] cells, DiI-HDL uptake fluorescence, 3 h; 100 = double the neutral-control signal. activation, % at 12.5 µM. hit rate 0.096% among 320,000. AID 504775;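 active = mean replicate activation of at least 60% and every replicate at or above 60%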
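Assay system: CHO ldlA[mSR-BI] cells, LDL receptor-null, SR-BI overexpressing; medium: Ham's F12 with 0.5% BSA, HEPES 25 mM, pH 7.4; also added: DiI-HDL 10 µg/mL; timing: 3 h uptake period with compound, 37 °C; signal: DiI fluorescence, bottom read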
Ecoli rRNA inh – selective bacterial rRNA inhibition in E. coli; E. coli WT GFP vs humanized-ribosome RFP mutants, fluorescence, 24 h; hits give low values; DMSO median 0, no signal -100; GFP signal change (wild-type ribosome), % (no concentration beside the values); hit rate 1.6% among 350,000; AID 720706;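 active = significant combined selectivity score with lowered wild-type GFP, culture density cut under 30%, mutant RFP and density less affected; inactive = any of these conditions unmet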
dFosB act-2 – activators of mouse delta FosB homodimer DNA binding; shares compounds with dFosB act-1; purified delta FosB, TAMRA-CDK5 oligo fluorescence polarization; normalised: neutral wells 0, positive control 100; activation, % at 24.9 µM; 2,400 tested, under 10 active;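 active = highest replicate activation at or above 34% and every replicate reaching that threshold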;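 note: higher polarization means more probe DNA bound by delta FosB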
A number is an active result; - = inactive; ? = inconclusive; . = no result given. Shown are actives, neighbours in structure and some others; about 2.6% of the full set was active somewhere.

SMILES	PvdQ inh	Xi reactivation	dFosB act-1	SR-BI HDL uptake	SR-BI DiI-HDL act	Ecoli rRNA inh	dFosB act-2
N=C1C(c2nc3ccccc3s2)=C(O)CN1NC(=O)c1c[nH]c2ccccc12	-	-	26.7	-	-	-	-
COc1cc(C(=O)CSc2nncn2C)cc(OC)c1OC	-	.	-	-	-	.	.
C/C(=N/NC(=O)CSCc1ccc(Cl)cc1)c1cccc(NC(=O)c2ccccc2)c1	-	.	38	81	-	.	-
COc1ccc(Cn2c(CCC(=O)Nc3ccc(C)c(C)c3)nc3cccnc32)cc1	-	.	18.3	-	-	.	-
CC(C)CC#Cc1ccc([C@H]2[C@@H](CO)N3CCCCN(S(=O)(=O)c4ccc(F)cc4)C[C@@H]23)cc1	.	-	.	.	.	-	.
CN(C(=O)COC(=O)c1ccccc1OCc1ccc(Cl)cc1)c1c(N)n(Cc2ccccc2)c(=O)[nH]c1=O	-	-	33.7	-	-	-	-
C/C(=N\NC(=O)c1c(Cl)c(C)nn1C)c1ccc(NC(=O)COc2ccc(Cl)cc2C)cc1	-	.	33	72	-	.	-
Cc1ccc(/C=C/c2ccc(N(C)C)cc2)[n+](C)c1	-	-	-	-	-	-	.
O=C(Nc1ccc(NS(=O)(=O)c2ccccc2)cc1)c1ccc(Cl)cc1	-	-	26	-	-	-	-
COC(=O)c1cn(NC(=O)COc2ccc(Cl)cc2)c(=O)c2ccccc12	-	-	31.9	-	-	.	-
CCCOc1ccc(C2c3c(oc4cc(C)c(C)cc4c3=O)C(=O)N2CCCN(C)C)cc1 (stereo not given)	-	-	28.2	-	-	-	-
Cc1cc(C)c(S(=O)(=O)N2CCc3ccccc32)c(C)c1	-	-	26.8	-	-	-	-
C[C@@H]1CN([C@@H](C)CO)C(=O)c2cc(NS(=O)(=O)c3ccc(F)cc3)ccc2O[C@H]1CN(C)Cc1ccc(-c2ccccc2)cc1	.	-	.	.	.	-	.
CC(=O)c1ccc(NC(=O)Cn2cnc(S(=O)(=O)N3CCC(C)CC3)c2)cc1	-	-	35.2	-	-	-	-
CCOC(=O)c1c(C)[nH]c(C(=O)CSc2nnc(-c3ccncc3)n2CC)c1C	-	.	-	-	-	.	.
CN1/C(=C\C=C2/C(=O)Oc3ccccc3C2=O)C(C)(C)c2ccccc21	.	-	.	.	.	-	.
CC(=O)C1CCCN(C(=O)c2ccc3oc(CCc4ccccc4)nc3c2)C1 (stereo not given)	-	-	-	-	-	-	.
COc1ccc(OC)c(NC(=O)c2cccc(NC(=O)c3ccccc3)c2)c1	-	-	-	-	-	-	.
Fc1ccc(Nc2nc(Oc3ccc4c(c3)OCO4)nc(N3CCOCC3)n2)c(F)c1	-	.	61	-	-	.	-
O=C(CSc1ccc(-c2ccccn2)nn1)NC1CCCCC1	-	-	-	-	-	-	.
Cc1ccc(-c2nnc(SCC(=O)Nc3nc4c(s3)CCCC4)n2C)cc1	-	.	-	.	.	.	.
Cc1ccc(S(=O)(=O)N2CCN(S(=O)(=O)c3c(C)n[nH]c3C)CC2)cc1C	-	-	32	-	-	-	-
CCN(CC)CCNC(=O)c1c(O)c2cc(OC)c(OC)cc2[nH]c1=O	-	.	24	-	-	.	-
O=C(COc1ccccc1C(=O)O)Nc1nc2ccc([N+](=O)[O-])cc2s1	-	-	25.0	-	-	-	-
COc1ccccc1CNc1ccc([N+](=O)[O-])cc1C	-	-	-	-	-	-	.
SMILES	PvdQ inh	Xi reactivation	dFosB act-1	SR-BI HDL uptake	SR-BI DiI-HDL act	Ecoli rRNA inh	dFosB act-2
C/C(=N\NC(=O)COc1ccc(C)cc1[N+](=O)[O-])c1cccs1	-	-	-	-	-	-	.
Cc1nc2scc(C)n2c(=O)c1S(=O)(=O)NCCc1ccc(Cl)cc1	-	-	-	-	-	-	.
CC(C)n1c(SCC(N)=O)nc2c1c(=O)[nH]c(=O)n2C	-	.	-	-	-	.	.
Cc1ccc([N+](=O)[O-])cc1-c1ccc(/C=C(\C#N)c2[nH]nc(N)c2C#N)o1	-	-	29.2	-	-	.	-
Cc1cccc2c1-c1sc(C(=O)Nc3cccnc3)cc1CO2	-	-	32	-	-	-	-
COc1ccc(C(=O)NCCNc2nc3cc(C)c(C)cc3cc2C)cc1	-	-	25.2	-	-	-	-
COc1cc(NC(=O)C2Cc3ccccc3CN2S(C)(=O)=O)cc(OC)c1 (stereo not given)	-	-	23	-	-	-	-
COc1ccc(-n2nc(C(=O)NCC(=O)Nc3cccc(Cl)c3)c3ccccc3c2=O)cc1	-	-	39.4	-	-	-	-
COc1ccccc1C=NN=C(N)C(N)=NN=Cc1ccccc1OC	-	-	69.5	-	-	-	?
Cc1cc(C)c2nc(-c3ccccn3)cc(C(=O)NCc3ccc(S(N)(=O)=O)cc3)c2c1	-	-	65	-	-	-	-
CCOc1ccc(C(=O)/C=C/Nc2ccc(S(=O)(=O)N=C(N)N)cc2)cc1	-	-	34.2	-	-	.	-
Cc1ccc2oc(C(=O)N(C)Cc3cnccn3)c(C)c2c1	-	-	-	-	-	-	.
CCC(=O)NC1CC2CCCC(C1)N2Cc1ccc(C)cc1 (stereo not given)	-	-	-	-	-	-	.
O=C(NCCN1CCCC1)c1ccc(Cn2c(=S)[nH]c3cc4c(cc3c2=O)OCO4)cc1	-	.	24.7	-	-	.	-
O=c1c2c([nH]c3ccc(Br)cc13)CCCC2	-	.	-	-	-	.	.
Cc1ccc(NC(=O)CSc2nncn2-c2ccccn2)cc1Cl	-	-	25.6	-	-	-	-
O=C(CSc1nc(-c2ccco2)cc(C(F)(F)F)n1)NCCCn1ccnc1	-	-	-	-	-	-	.
COc1ccc(CNCCC(c2ccc(OC(C)C)cc2)C(C)C)cc1OC (stereo not given)	-	.	-	-	-	.	.
CN(C)S(=O)(=O)c1ccc(C(=O)OCC(=O)c2ccc3c(c2)NC(=O)CO3)cc1	-	-	27.2	-	-	-	-
CCOC(=O)c1[nH]c2ccc(OC)cc2c1NC(=S)N1CCN(c2ccc(F)cc2)CC1	-	-	-	-	-	.	.
O=C(CSCc1ccc(F)cc1)NCc1cccs1	-	-	-	-	-	-	.
COC(=O)N/N=C1\CCCc2c(C)cc(C)cc21	-	-	-	-	-	-	.
COc1ccc(-c2sc3ccc(N4CCOCC4)cc3c2C#CC(C)(C)O)cc1	-	-	-	-	-	-	.
CCOC(=O)c1cc(-c2ccccc2)sc1NC(=O)COC(=O)c1cccc(S(N)(=O)=O)c1	-	-	24	-	-	-	-
